Active and inactive are the calls of the source. The rule behind the calls is not given here.
What was measured:
Staphylococcus aureus [1] = assay: Antibacterial activity against Staphylococcus aureus ATCC 29213 after 16 to 20 hrs by broth microdilution method; type: functional
Procedure, shortened: (§1)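 Broth microdilution per CLSI. Bacteria grown 4-6 h (about 10⁸ CFU/mL), then diluted to about 10⁶ CFU/mL. Medium: Mueller-Hinton broth, except Luria-Bertani broth for E. coli. Compounds in sterile water, twofold series 256-0.5 µg/mL, mixed 1:1 with inoculum, 37 °C for 16-20 h. MIC is the lowest concentration without visible growth. Duplicate wells; experiment repeated at least twice.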

Escherichia coli [2] = assay: Antibacterial activity against drug-resistant NDM1 producing Escherichia coli clinical isolate 1460 after 16 to 20 hrs by broth microdilution method; type: functional
Procedure, shortened: (§2)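 CLSI broth microdilution in Mueller-Hinton broth. A 4-6 h culture was diluted to about 10⁶ CFU/mL and mixed 1:1 with compound dilutions prepared at 256 to 0.5 µg/mL from aqueous stocks. Plates were incubated at 37 °C for 16-20 h and read visually for MIC. Each concentration was run in duplicate, and the experiment was repeated at least twice. Vancomycin and meropenem were comparators.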

Staphylococcus aureus [3] = assay: Antibacterial activity against methicillin-resistant Staphylococcus aureus clinical isolate 20130911034sau after 16 to 20 hrs by broth microdilution method; type: functional; procedure, shortened: as §2
Escherichia coli [4] = assay: Antibacterial activity against drug-resistant NDM1 producing Escherichia coli clinical isolate Ecl-14-59 after 16 to 20 hrs by broth microdilution method; type: functional; procedure, shortened: as §2
Klebsiella pneumoniae [5] = assay: Antibacterial activity against drug-resistant carbapenemase producing Klebsiella pneumoniae clinical isolate EC-13-23 after 16 to 20 hrs by broth microdilution method; type: functional; procedure, shortened: as §2
Staphylococcus aureus [6] = assay: Antibacterial activity against methicillin-resistant Staphylococcus aureus clinical isolate 1-may after 16 to 20 hrs by broth microdilution method; type: functional; procedure, shortened: as §2
Klebsiella pneumoniae [7] = assay: Antibacterial activity against drug-resistant carbapenemase producing Klebsiella pneumoniae clinical isolate KP-13-55 after 16 to 20 hrs by broth microdilution method; type: functional; procedure, shortened: as §2
Escherichia coli [8] = assay: Induction of cytoplasmic membrane depolarization in Escherichia coli ATCC 25922 at 10 to 20 ug/ml measured every 2 mins for 12 mins by DiSC35 dye-based fluorescence assay; type: functional, organism-based
Procedure, shortened: (§3)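 Mid-log cells (~10⁸ CFU/mL) were suspended in PBS (S. aureus) or HEPES/glucose/KCl with EDTA (E. coli). They were preloaded with DiSC3(5) for 30 min (S. aureus) or 40 min (E. coli), and baseline fluorescence was read for 8 min. Compound was added to 20 µg/mL final, and fluorescence (ex 622/em 670 nm) was read every 2 min for 12 min. Water served as control.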

Staphylococcus aureus [9] = assay: Antibacterial activity against methicillin-resistant Staphylococcus aureus clinical isolate 1208143 after 16 to 20 hrs by broth microdilution method; type: functional; procedure, shortened: as §2
Staphylococcus aureus [10] = assay: Antibacterial activity against methicillin-resistant Staphylococcus aureus clinical isolate 1207007 after 16 to 20 hrs by broth microdilution method; type: functional; procedure, shortened: as §2
Escherichia coli [11] = assay: Antibacterial activity against drug-resistant NDM1 producing Escherichia coli clinical isolate Ecl-14-56 after 16 to 20 hrs by broth microdilution method; type: functional; procedure, shortened: as §2
Klebsiella pneumoniae [12] = assay: Antibacterial activity against drug-resistant carbapenemase producing Klebsiella pneumoniae clinical isolate KP-14-3 after 16 to 20 hrs by broth microdilution method; type: functional; procedure, shortened: as §2
Staphylococcus aureus [13] = assay: Antibacterial activity against methicillin-resistant Staphylococcus aureus clinical isolate 1105183 cono7 after 16 to 20 hrs by broth microdilution method; type: functional; procedure, shortened: as §2
Staphylococcus aureus [14] = assay: Antibacterial activity against methicillin-resistant Staphylococcus aureus clinical isolate 0831010 after 16 to 20 hrs by broth microdilution method; type: functional; procedure, shortened: as §2
Klebsiella pneumoniae [15] = assay: Antibacterial activity against drug-resistant carbapenemase producing Klebsiella pneumoniae clinical isolate KP-14-5 after 16 to 20 hrs by broth microdilution method; type: functional; procedure, shortened: as §2
Escherichia coli [16] = assay: Antibacterial activity against drug-resistant NDM1 producing Escherichia coli clinical isolate CF-13-61 after 16 to 20 hrs by broth microdilution method; type: functional; procedure, shortened: as §2
Escherichia coli [17] = assay: Antibacterial activity against drug-resistant NDM1 producing Escherichia coli clinical isolate Ecl-13-62 after 16 to 20 hrs by broth microdilution method; type: functional; procedure, shortened: as §2
Klebsiella pneumoniae [18] = assay: Antibacterial activity against drug-resistant carbapenemase producing Klebsiella pneumoniae clinical isolate KP-13-45 after 16 to 20 hrs by broth microdilution method; type: functional; procedure, shortened: as §2
Klebsiella pneumoniae [19] = assay: Antibacterial activity against drug-resistant carbapenemase producing Klebsiella pneumoniae clinical isolate KP-14-2 after 16 to 20 hrs by broth microdilution method; type: functional; procedure, shortened: as §2
Escherichia coli [20] = assay: Induction of inner membrane permeabilization in Escherichia coli ATCC 25922 at 10 to 20 ug/ml measured every 2 mins for 12 mins by propidium iodide staining-based fluorescence assay; type: functional, organism-based
Procedure, shortened: (§4)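 Mid-log cells (~10⁸ CFU/mL) were suspended in PBS (S. aureus) or HEPES/glucose/KCl (E. coli). They were preincubated with propidium iodide for 30 min (S. aureus) or 40 min (E. coli), and baseline fluorescence was read for 8 min. Compound was added to 20 µg/mL final, and fluorescence (ex 535/em 617 nm) was read every 2 min for 12 min.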

Escherichia coli [21] = assay: Antibacterial activity against drug-resistant NDM1 producing Escherichia coli clinical isolate KP-13-58 after 16 to 20 hrs by broth microdilution method; type: functional; procedure, shortened: as §2
Staphylococcus aureus [22] = assay: Antibacterial activity against methicillin-resistant Staphylococcus aureus clinical isolate 0906202 after 16 to 20 hrs by broth microdilution method; type: functional; procedure, shortened: as §2
Escherichia coli [23] = assay: Antibacterial activity against drug-resistant NDM1 producing Escherichia coli clinical isolate EA-14-61 after 16 to 20 hrs by broth microdilution method; type: functional; procedure, shortened: as §2
Escherichia coli [24] = assay: Antibacterial activity against drug-resistant NDM1 producing Escherichia coli clinical isolate EC-14-54 after 16 to 20 hrs by broth microdilution method; type: functional; procedure, shortened: as §2
Klebsiella pneumoniae [25] = assay: Antibacterial activity against drug-resistant carbapenemase producing Klebsiella pneumoniae clinical isolate KP-14-18 after 16 to 20 hrs by broth microdilution method; type: functional; procedure, shortened: as §2
Klebsiella pneumoniae [26] = assay: Antibacterial activity against drug-resistant carbapenemase producing Klebsiella pneumoniae clinical isolate KP-14-8 after 16 to 20 hrs by broth microdilution method; type: functional; procedure, shortened: as §2
Salmonella enterica = assay: Antibacterial activity against Salmonella enterica ATCC 13076 after 16 to 20 hrs by broth microdilution method; type: functional; procedure, shortened: as §1
Klebsiella pneumoniae [27] = assay: Antibacterial activity against drug-resistant carbapenemase producing Klebsiella pneumoniae clinical isolate KP-14-45 after 16 to 20 hrs by broth microdilution method; type: functional; procedure, shortened: as §2
Escherichia coli [28] = assay: Antibacterial activity against drug-resistant NDM1 producing Escherichia coli clinical isolate Ecl-14-58 after 16 to 20 hrs by broth microdilution method; type: functional; procedure, shortened: as §2
Escherichia coli [29] = assay: Antibacterial activity against drug-resistant NDM1 producing Escherichia coli clinical isolate EC-13-49 after 16 to 20 hrs by broth microdilution method; type: functional; procedure, shortened: as §2
Enterococcus faecalis = assay: Antibacterial activity against Enterococcus faecalis ATCC 29212 after 16 to 20 hrs by broth microdilution method; type: functional; procedure, shortened: as §1
Staphylococcus aureus [30] = assay: Antibacterial activity against methicillin-resistant Staphylococcus aureus clinical isolate 20131012632sau after 16 to 20 hrs by broth microdilution method; type: functional; procedure, shortened: as §2
Klebsiella pneumoniae [31] = assay: Antibacterial activity against drug-resistant carbapenemase producing Klebsiella pneumoniae clinical isolate KP-14-4 after 16 to 20 hrs by broth microdilution method; type: functional; procedure, shortened: as §2
Staphylococcus aureus [32] = assay: Induction of inner membrane permeabilization in Staphylococcus aureus ATCC 29213 at 10 to 20 ug/ml measured every 2 mins for 12 mins by propidium iodide staining-based fluorescence assay; type: functional, organism-based; procedure, shortened: as §4
Staphylococcus aureus [33] = assay: Induction of cytoplasmic membrane depolarization in Staphylococcus aureus ATCC 29213 at 10 to 20 ug/ml measured every 2 mins for 12 mins by DiSC35 dye-based fluorescence assay; type: functional, organism-based; procedure, shortened: as §3
Escherichia coli [34] = assay: Antibacterial activity against drug-resistant NDM1 producing Escherichia coli clinical isolate CF-15-61 after 16 to 20 hrs by broth microdilution method; type: functional; procedure, shortened: as §2
Escherichia coli [35] = assay: Antibacterial activity against drug-resistant NDM1 producing Escherichia coli clinical isolate SM-15-84 after 16 to 20 hrs by broth microdilution method; type: functional; procedure, shortened: as §2
Klebsiella pneumoniae [36] = assay: Antibacterial activity against drug-resistant carbapenemase producing Klebsiella pneumoniae clinical isolate KP-13-54 after 16 to 20 hrs by broth microdilution method; type: functional; procedure, shortened: as §2
Staphylococcus aureus [37] = assay: Antibacterial activity against methicillin-resistant Staphylococcus aureus clinical isolate 1104060 after 16 to 20 hrs by broth microdilution method; type: functional; procedure, shortened: as §2
Escherichia coli [38] = assay: Antibacterial activity against Escherichia coli ATCC 25922 after 16 to 20 hrs by broth microdilution method; type: functional; procedure, shortened: as §1
[39] = Hemolytic activity in sheep RBC after 1 hr; type: ADME, cell-based, Ovis aries, Erythrocyte; conditions: sheep red blood cells (erythrocytes)
Procedure, shortened: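 Sheep red blood cells (150 µL suspension) mixed with 50 µL of compound dilutions (5120-10 µg/mL), 1 h at 37 °C, then centrifuged. Supernatant read at 540 nm. Percent hemolysis calculated relative to RBC-only control (0%) and 0.1% Triton X-100 (100%).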

Klebsiella pneumoniae [40] = assay: Antibacterial activity against drug-resistant carbapenemase producing Klebsiella pneumoniae clinical isolate KP-14-1 after 16 to 20 hrs by broth microdilution method; type: functional; procedure, shortened: as §2

Compound `CCCCCCCC[N+](C)(C)CC(=O)Nc1ccc(C(=O)/C=C/c2ccc(Cl)cc2)cc1.[Cl-]` has an MIC (Staphylococcus aureus [1]) of 2 µg/mL, an MIC (Escherichia coli [2]) of 8 µg/mL and an MIC (Staphylococcus aureus [3]) of 0.5 µg/mL. For the same compound, the MIC (Escherichia coli [4]) was 8 µg/mL, the MIC (Klebsiella pneumoniae [5]) was 8 µg/mL and the MIC (Staphylococcus aureus [6]) was 2 µg/mL. The MIC (Klebsiella pneumoniae [7]) was 32 µg/mL, the Activity (Escherichia coli [8]) was “Active” and the MIC (Staphylococcus aureus [9]) was 2 µg/mL. For the same compound, the MIC (Staphylococcus aureus [10]) was 0.5 µg/mL, the MIC (Escherichia coli [11]) was 4 µg/mL and the MIC (Klebsiella pneumoniae [12]) was 8 µg/mL. It also gave an MIC (Staphylococcus aureus [13]) of 1 µg/mL, an MIC (Staphylococcus aureus [14]) of 1 µg/mL and an MIC (Klebsiella pneumoniae [15]) of 8 µg/mL. It also gave an MIC (Escherichia coli [16]) of 8 µg/mL, an MIC (Escherichia coli [17]) of 8 µg/mL and an MIC (Klebsiella pneumoniae [18]) of 8 µg/mL. For the same compound, the MIC (Klebsiella pneumoniae [19]) was 16 µg/mL, the Activity (Escherichia coli [20]) was “Active” and the MIC (Escherichia coli [21]) was 4 µg/mL. It also gave an MIC (Staphylococcus aureus [22]) of 1 µg/mL, an MIC (Escherichia coli [23]) of 4 µg/mL and an MIC (Escherichia coli [24]) of 16 µg/mL. The MIC (Klebsiella pneumoniae [25]) was 16 µg/mL, the MIC (Klebsiella pneumoniae [26]) was 8 µg/mL and the MIC (Salmonella enterica) was 8 µg/mL. It also gave an MIC (Klebsiella pneumoniae [27]) of 8 µg/mL, an MIC (Escherichia coli [28]) of 4 µg/mL and an MIC (Escherichia coli [29]) of 16 µg/mL. The MIC (Enterococcus faecalis) was 2 µg/mL, the MIC (Staphylococcus aureus [30]) was 2 µg/mL and the MIC (Klebsiella pneumoniae [31]) was 8 µg/mL. The Activity (Staphylococcus aureus [32]) was “Active”, the Activity (Staphylococcus aureus [33]) was “Active” and the MIC (Escherichia coli [34]) was 8 µg/mL. For the same compound, the MIC (Escherichia coli [35]) was 16 µg/mL, the MIC (Klebsiella pneumoniae [36]) was 8 µg/mL and the MIC (Staphylococcus aureus [37]) was 4 µg/mL. The MIC (Escherichia coli [38]) was 4 µg/mL, the HC50 at 1 h [39] was over 500 µg/mL and the MIC (Klebsiella pneumoniae [40]) was 16 µg/mL.

From ChEMBL document CHEMBL4138242, “Synthesis and antibacterial evaluation of novel cationic chalcone derivatives possessing broad spectrum antibacterial activity” (Eur J Med Chem, 2018)
